From ChEMBL document CHEMBL4190389, “Synthesis and activity of di- or trisubstituted N-(phenoxyalkyl)- or N-{2-[2-(phenoxy)ethoxy]ethyl}piperazine derivatives on the central nervous system” (Bioorg Med Chem Lett, 2018)
Activity calls are given as the source filed them. The calls are words filed in the database; no cut-off is given here.

Legend:
[1] = target: T1, 5-hydroxytryptamine receptor 1A (Homo sapiens, UniProt P08908); test: Displacement of [3H]8-OH-DPAT from recombinant human 5-HT1A receptor expressed in HEK293 cell membranes after 60 mins by liquid scintillation counting method
T1 sequence (P08908 whole entry): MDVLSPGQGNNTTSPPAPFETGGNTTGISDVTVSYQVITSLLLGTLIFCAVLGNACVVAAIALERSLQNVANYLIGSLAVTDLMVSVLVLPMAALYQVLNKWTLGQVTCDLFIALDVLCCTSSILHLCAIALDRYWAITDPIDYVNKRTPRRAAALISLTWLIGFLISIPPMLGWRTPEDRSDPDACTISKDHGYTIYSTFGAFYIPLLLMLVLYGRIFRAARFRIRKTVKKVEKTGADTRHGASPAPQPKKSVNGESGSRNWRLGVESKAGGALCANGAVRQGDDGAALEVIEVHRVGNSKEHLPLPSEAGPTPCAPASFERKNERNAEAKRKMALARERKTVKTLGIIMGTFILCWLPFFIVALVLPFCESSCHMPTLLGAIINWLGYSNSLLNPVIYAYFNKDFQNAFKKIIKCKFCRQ

[2] = test system: Mus musculus; test: Antidepressant-like activity in Albino Swiss CD-1 mouse assessed as immobility time at 5 mg/kg, ip administered 30 mins prior to test measured for last 4 mins of 6 mins observation by forced swim test (reference value: 153.9 to 201.9 secs); type: functional
[3] = test system: Mus musculus; test: Antidepressant-like activity in Albino Swiss CD-1 mouse assessed as immobility time at 10 mg/kg, ip administered 30 mins prior to test measured for last 4 mins of 6 mins observation by forced swim test (reference value: 153.9 to 201.9 secs); type: functional
[4] = test system: Mus musculus; test: Antidepressant-like activity in Albino Swiss CD-1 mouse assessed as immobility time at 20 mg/kg, ip administered 30 mins prior to test measured for last 4 mins of 6 mins observation by forced swim test (reference value: 153.9 to 201.9 secs); type: functional
[5] = test system: Mus musculus; test: Anxiolytic-like activity in Albino Swiss CD-1 mouse assessed as increase in number of punished crossings at 2.5 mg/kg, ip administered for 30 mins prior to test measured for 1 min by four-plate test; type: functional, organism-based
How it was run: (§1)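 Four-plate test in mice, i.p., 30 min before test; vehicle 0.9% NaCl; doses 1.25–10 mg/kg; number of punished crossings counted; mean ± SEM, n = 8–10 mice per group; ANOVA F statistics.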

[6] = test system: Mus musculus; test: Anxiolytic-like activity in Albino Swiss CD-1 mouse assessed as increase in number of punished crossings at 5 mg/kg, ip administered for 30 mins prior to test measured for 1 min by four-plate test; type: functional, organism-based; how it was run: as §1
[7] = test system: Mus musculus; test: Toxicity in Albino Swiss CD-1 mouse assessed as death at 100 mg/kg, ip; type: organism-based; conditions: in vivo
How it was run: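 Deaths counted in mice during maximal electroshock (MES) seizure testing after i.p. dosing, 6 mice per dose (3 or 1 at some top doses); recorded as number dead/number tested alongside protection and rotarod motor impairment (10 rpm); untreated control group included.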

[8] = test system: Mus musculus; test: Anticonvulsant activity in ip dosed Albino Swiss CD-1 mouse assessed as dose required to protect against 50 Hz current-induced seizure; type: functional; conditions: Swiss CD-1, ip
[9] = Neurotoxicity in ip dosed Albino Swiss CD-1 mouse assessed as minimum dose required to induce motor impairment treated 30 mins prior to test by rotarod test; type: toxicity, organism-based; conditions: in vivo
[10] = Protection index, ratio of TD50 for motor impairment in ip dosed Swiss albino CD-1 mouse to ED50 for protection against 50 Hz current-induced seizures in ip dosed Swiss albino CD-1 mouse; type: toxicity, organism-based, Swiss CD-1; conditions: in vivo, read-out: Ratio TD50/ED50
[11] = test system: Mus musculus; test: Toxicity in Albino Swiss CD-1 mouse assessed as effect on locomotory activity at 1.25 to 5 mg/kg, ip administered for 30 mins prior to test measured for 1 min; type: organism-based; conditions: in vivo
[12] = target: 5-hydroxytryptamine receptor 6 (Homo sapiens, UniProt P50406); test: Displacement of [3H]LSD from recombinant human 5-HT6 receptor expressed in CHO cells cell membranes at 10^-5 M after 60 mins by liquid scintillation counting method
Sequence of 5-hydroxytryptamine receptor 6 (P50406 whole entry): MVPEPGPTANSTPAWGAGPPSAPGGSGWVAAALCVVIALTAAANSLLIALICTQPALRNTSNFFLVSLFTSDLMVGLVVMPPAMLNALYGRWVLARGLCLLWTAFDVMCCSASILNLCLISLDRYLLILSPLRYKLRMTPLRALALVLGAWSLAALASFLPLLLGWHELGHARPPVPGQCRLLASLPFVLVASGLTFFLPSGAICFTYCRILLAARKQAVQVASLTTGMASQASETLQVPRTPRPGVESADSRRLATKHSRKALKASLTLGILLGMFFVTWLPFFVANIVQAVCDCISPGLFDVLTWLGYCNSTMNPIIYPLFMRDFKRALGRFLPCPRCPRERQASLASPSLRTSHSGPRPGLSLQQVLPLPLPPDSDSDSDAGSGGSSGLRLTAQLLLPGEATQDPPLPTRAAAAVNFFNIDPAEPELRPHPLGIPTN

[13] = target: 5-hydroxytryptamine receptor 7 (Homo sapiens, UniProt P34969); test: Displacement of [3H]LSD from recombinant human 5-HT7 receptor expressed in CHO cell membranes at 10^-5 M after 60 mins by liquid scintillation counting method
Sequence of 5-hydroxytryptamine receptor 7 (P34969 whole entry): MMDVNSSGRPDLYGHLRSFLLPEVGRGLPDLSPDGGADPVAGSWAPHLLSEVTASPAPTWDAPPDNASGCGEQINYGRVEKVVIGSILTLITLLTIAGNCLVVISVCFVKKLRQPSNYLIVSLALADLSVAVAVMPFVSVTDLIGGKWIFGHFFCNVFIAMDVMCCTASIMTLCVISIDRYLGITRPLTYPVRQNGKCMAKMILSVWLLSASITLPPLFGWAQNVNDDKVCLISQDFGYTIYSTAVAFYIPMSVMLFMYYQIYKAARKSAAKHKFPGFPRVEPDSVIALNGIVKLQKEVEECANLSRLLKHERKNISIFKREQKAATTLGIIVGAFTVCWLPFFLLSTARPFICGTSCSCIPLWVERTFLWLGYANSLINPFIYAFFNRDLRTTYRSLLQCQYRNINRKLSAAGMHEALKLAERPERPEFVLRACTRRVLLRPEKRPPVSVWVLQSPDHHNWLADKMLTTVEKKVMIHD

[14] = target: T2, Alpha-1A adrenergic receptor (Homo sapiens) (UniProt P35348); test: Displacement of [3H]prazosin from recombinant human alpha1 adrenoceptor expressed in CHO cell membranes at 10^-5 M after 30 mins by liquid scintillation counting method
T2 sequence (whole entry): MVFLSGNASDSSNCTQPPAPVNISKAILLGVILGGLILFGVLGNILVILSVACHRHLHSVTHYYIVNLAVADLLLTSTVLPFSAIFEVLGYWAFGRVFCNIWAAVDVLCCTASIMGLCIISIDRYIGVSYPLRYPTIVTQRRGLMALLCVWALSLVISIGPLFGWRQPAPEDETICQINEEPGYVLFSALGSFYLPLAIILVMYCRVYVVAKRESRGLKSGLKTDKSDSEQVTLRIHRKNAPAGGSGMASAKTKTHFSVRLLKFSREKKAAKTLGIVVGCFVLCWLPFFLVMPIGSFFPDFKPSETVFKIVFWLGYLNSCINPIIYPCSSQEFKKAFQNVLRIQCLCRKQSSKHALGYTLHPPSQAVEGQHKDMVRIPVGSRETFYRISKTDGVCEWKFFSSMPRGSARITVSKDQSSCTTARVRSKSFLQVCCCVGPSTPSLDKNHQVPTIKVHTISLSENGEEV

[15] = target: T3, Adrenergic receptor alpha-1 (Rattus norvegicus, UniProt P15823+P23944+P43140); test: Displacement of [3H]prazosin from rat cerebral cortex adrenergic receptor alpha1 by liquid scintillation counting method
T3 sequence (P15823 whole entry): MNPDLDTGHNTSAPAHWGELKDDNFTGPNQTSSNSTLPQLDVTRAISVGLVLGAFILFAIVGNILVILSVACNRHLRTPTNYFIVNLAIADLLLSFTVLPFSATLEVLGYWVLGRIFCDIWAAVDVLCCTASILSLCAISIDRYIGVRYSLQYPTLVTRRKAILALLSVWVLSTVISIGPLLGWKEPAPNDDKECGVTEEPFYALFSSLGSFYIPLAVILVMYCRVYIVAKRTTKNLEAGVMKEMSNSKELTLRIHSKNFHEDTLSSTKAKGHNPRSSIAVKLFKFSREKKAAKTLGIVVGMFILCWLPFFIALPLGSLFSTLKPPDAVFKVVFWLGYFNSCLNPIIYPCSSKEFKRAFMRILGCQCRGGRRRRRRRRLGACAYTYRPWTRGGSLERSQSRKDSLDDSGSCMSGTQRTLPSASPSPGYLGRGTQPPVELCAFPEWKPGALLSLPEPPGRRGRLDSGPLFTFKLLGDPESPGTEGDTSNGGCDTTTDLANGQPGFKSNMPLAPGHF
T3 sequence (P23944 whole entry): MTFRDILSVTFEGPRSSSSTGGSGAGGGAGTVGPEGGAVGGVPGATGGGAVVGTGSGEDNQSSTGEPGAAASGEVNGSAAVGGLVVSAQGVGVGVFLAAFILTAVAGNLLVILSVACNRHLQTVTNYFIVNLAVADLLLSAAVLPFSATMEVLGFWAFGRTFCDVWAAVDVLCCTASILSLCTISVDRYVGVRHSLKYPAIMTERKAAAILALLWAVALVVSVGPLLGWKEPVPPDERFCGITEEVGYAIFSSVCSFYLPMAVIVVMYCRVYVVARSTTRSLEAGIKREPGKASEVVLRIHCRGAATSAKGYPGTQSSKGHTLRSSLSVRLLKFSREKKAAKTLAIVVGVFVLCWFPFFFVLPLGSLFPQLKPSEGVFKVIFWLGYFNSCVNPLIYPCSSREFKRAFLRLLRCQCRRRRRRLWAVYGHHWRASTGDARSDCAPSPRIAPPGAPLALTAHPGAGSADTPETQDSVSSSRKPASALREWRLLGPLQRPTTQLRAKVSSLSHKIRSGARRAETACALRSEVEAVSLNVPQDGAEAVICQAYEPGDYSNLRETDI
T3 sequence (P43140 whole entry): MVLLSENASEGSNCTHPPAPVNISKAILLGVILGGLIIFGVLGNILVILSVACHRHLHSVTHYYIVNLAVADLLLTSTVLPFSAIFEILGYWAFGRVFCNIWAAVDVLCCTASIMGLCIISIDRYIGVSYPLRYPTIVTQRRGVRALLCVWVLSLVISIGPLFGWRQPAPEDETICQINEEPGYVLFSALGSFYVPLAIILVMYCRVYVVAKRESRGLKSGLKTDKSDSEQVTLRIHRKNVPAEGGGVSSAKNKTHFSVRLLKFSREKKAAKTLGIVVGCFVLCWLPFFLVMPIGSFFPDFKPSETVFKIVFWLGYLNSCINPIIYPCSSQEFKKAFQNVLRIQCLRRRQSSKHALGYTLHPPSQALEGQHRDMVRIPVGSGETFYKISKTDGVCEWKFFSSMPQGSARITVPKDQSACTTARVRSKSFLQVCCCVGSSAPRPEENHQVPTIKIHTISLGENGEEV

[16] = target: 5-hydroxytryptamine receptor 2A (Homo sapiens, UniProt P28223); test: Binding affinity to 5-HT2A receptor (unknown origin)
Sequence of 5-hydroxytryptamine receptor 2A (P28223 whole entry): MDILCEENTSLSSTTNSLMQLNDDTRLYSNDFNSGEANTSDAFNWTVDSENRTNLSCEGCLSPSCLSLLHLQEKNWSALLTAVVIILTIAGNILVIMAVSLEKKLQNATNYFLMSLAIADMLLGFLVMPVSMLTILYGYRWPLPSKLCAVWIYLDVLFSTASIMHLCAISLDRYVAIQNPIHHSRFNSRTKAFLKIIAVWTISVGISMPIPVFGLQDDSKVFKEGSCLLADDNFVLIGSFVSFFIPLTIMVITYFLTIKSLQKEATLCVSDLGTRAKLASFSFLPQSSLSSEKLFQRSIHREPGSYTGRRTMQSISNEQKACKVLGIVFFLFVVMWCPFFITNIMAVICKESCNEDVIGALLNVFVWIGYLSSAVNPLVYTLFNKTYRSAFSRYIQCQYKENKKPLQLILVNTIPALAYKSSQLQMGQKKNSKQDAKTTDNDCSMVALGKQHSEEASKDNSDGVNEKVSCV

[17] = target: D(2) dopamine receptor (Homo sapiens, UniProt P14416); test: Binding affinity to D2 receptor (unknown origin)
Sequence of D(2) dopamine receptor (P14416 whole entry): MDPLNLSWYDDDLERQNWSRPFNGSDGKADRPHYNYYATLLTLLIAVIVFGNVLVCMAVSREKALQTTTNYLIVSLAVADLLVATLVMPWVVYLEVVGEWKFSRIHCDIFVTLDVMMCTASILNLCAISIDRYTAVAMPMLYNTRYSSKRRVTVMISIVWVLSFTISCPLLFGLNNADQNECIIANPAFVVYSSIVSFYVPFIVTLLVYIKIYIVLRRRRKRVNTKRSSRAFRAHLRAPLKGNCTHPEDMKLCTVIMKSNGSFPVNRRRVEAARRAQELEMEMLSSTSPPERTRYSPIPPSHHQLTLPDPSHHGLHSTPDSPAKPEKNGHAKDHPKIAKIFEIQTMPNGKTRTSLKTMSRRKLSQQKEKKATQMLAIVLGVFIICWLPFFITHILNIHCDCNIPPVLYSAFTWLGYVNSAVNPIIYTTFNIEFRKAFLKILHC

`Cc1cc(C)c(OCCN2CCN(CCOCCO)CC2)c(C)c1.Cl.Cl` gave a Ki [1] of 3170 nM, a Time [2] of 152.5 s and a Time [3] of 135.3 s. The Time [4] was 128 s, the Activity [5] was “Active” and the Activity [6] was “Active”. The Activity [7] was “Non-Toxic”, the ED50 [8] was 45.4 mg/kg and the TD50 at 0.5 h [9] was 85.3 mg/kg. For the same molecule, the selectivity ratio [10] was 1.88, the Activity [11] was “Non-Toxic” and the inhibition [12] was “inactive”. The inhibition [13] was “inactive” and the inhibition [14] was “inactive”.

`OCCOCCN1CCN(C(c2ccccc2)c2ccc(Cl)cc2)CC1` (configuration not stated) [HYDROXYZINE] gave a Ki [15] of 300 nM, a Ki [16] of 50 nM and a Ki [17] of 378 nM.
